Assay results collected from several papers.
Protocols differ between the studies behind these lines.
Target: Wee1-like protein kinase 2 (WEE2, Homo sapiens, UniProt P0C1S8)

CNC(=O)c1ccc(Nc2ncc(C(F)(F)F)c(NCc3nccnc3N(C)S(C)(=O)=O)n2)cc1 — remaining binding (cell-free assay, competition with immobilised ligand; 0.1 µM): 97%
O=C(Nc1c[nH]nc1C(=O)NC1CCNCC1)c1cc(F)cc(F)c1 — remaining binding (binding, competition with immobilised ligand; 1 µM): 100%
CCCCN(CCCC)C(=O)CN1C[C@@H](c2cc(OC)c3c(c2)OCO3)[C@H](C(=O)O)[C@H]1CC(C)(C)CCC — remaining binding (cell-free assay, competition with immobilised ligand; 1 µM): 89.1%
Cc1cnn2ncc(-c3ccnc(N(C)C)n3)c2c1 — remaining binding (binding; 1 µM): 100%
C[C@@H](c1ccc(-n2cnc3c(N)ncnc32)cc1)N1CCc2nn(C)c(Cc3ccccc3)c2C1=O — remaining binding (binding, competition with immobilised ligand; 0.1 µM): 92%
O=C(c1ccc(Nc2ncc(Cl)c(-c3cc4ccccc4s3)n2)cc1)N1CCC(N2CCCC2)CC1 — remaining binding (binding, competition with immobilised ligand; 1 µM): 27%
C[C@@H]1CCN(c2nccc(-c3cnn4ncccc34)n2)C1 — remaining binding (binding; 1 µM): 87%
COc1cnc(Nc2cccc(S(N)(=O)=O)c2)nc1N1CCN(c2ccccc2)C(=O)C1 — remaining binding (binding, competition with immobilised ligand; 1 µM): 100%
c1cncc(-c2cccc(Nc3nccc(NC4CCCCC4)n3)c2)c1 — remaining binding (binding, competition with immobilised ligand; 10 µM): 100%
N[C@H]1CCN(c2nccc(-c3cnn4ncccc34)n2)C1 — remaining binding (binding; 1 µM): 100%
CCc1ccccc1C(=O)Nc1n[nH]c2c(C)c(F)c(C3C(C#N)=C(C)N(C)C(C)=C3C#N)cc12 — remaining binding (cell-free assay, competition with immobilised ligand; 1 µM): 82%
c1cnn2ncc(-c3ccnc(N4CCC45COC5)n3)c2c1 — remaining binding (binding; 1 µM): 76%
CNC(=O)[C@@H]1CC[C@@H](n2c(-c3ccc4cnccc4c3)nc3ccc(C(=O)NCc4cccc(C(N)=O)c4)cc32)C1 — remaining binding (binding, competition with immobilised ligand; 1 µM): 100%
FC(F)(F)c1ccc2c(c1)nc(-c1cccnc1)n2C1CC1 — remaining binding (cell-free assay, competition with immobilised ligand; 1 µM): 100%
Cc1cnc(Nc2ccc(C(=O)N3CCC(N4CCCC4)CC3)cc2)nc1-c1cc2ccccc2s1 — remaining binding (binding, competition with immobilised ligand; 1 µM): 15%
CNCc1ccccc1-c1csc([C@@H](C)Nc2nc(C)nc3cc(OC)c(OC)cc23)c1 — remaining binding (cell-free assay, competition with immobilised ligand; 1 µM): 100%
Nc1ncc2c(n1)-c1c([nH]c3ccc(C#CC4CC4)cc13)CCCC2 — remaining binding (binding, competition with immobilised ligand; 1 µM): 98%
CN(C)c1nccc(-c2cnn3ncccc23)n1 — remaining binding (binding; 1 µM): 100%
O=C(c1ccc(Nc2ncc(Cl)c(-c3ccc(Cl)s3)n2)cc1)N1CCC(N2CCCC2)CC1 — remaining binding (binding, competition with immobilised ligand; 1 µM): 8.4%
Cn1cc(Cl)c2c(Oc3c(F)cc(Nc4cc(Cl)nc(N)n4)cc3F)ccnc21 — remaining binding (cell-free assay, competition with immobilised ligand; 0.1 µM): 93%
COc1ccnn2ncc(-c3ccnc(N(C)C)n3)c12 — remaining binding (binding; 1 µM): 96%
